ChEMBL document CHEMBL4680257, “Discovery of novel NF-кB inhibitor based on scaffold hopping: 1,4,5,6,7,8-hexahydropyrido[4,3-d]pyrimidine” (Eur J Med Chem, 2020)
Active and inactive are the calls of the source. The rule behind the calls is not given here.

Experiments:
[1] = Cytotoxicity against human HHL-5 cells assessed as reduction in cell viability incubated for 24 hrs by MTT assay; assay type: cell-based; details: HHL-5, 24 h
Method in brief: (§1)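 Cells kept at 37 °C in 5% CO₂. HepG2 grown in DMEM with 10% serum; HHL-5, LO2 and SMMC-7721 in 1640 medium with 10% serum. Seeded, grown 24 h, then exposed 24 h to 10, 5, 2.5, 1.25, 0.625 and 0.3125 µg/mL. MTT (5 mg/mL) added for 4 h at 37 °C; formazan dissolved in DMSO, OD read at 570 nm. IC50 averaged from three replicates.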

RAW264.7 [2] = assay: Inhibition of NF-kappaB in mouse RAW264.7 cells assessed as reduction in LPS-induced p65 phosphorylation incubated for 1 hr followed by LPS stimulation and measured after 30 mins by Western blot analysis; assay type: cell-based; details: dose 1-4 µM
Method in brief: (§2)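 RAW264.7 incubated 1 h with compound (1.0, 2.0, 4.0 µM), then LPS 1.0 µg/mL for 30 min before extraction. Lysates blotted to nitrocellulose and probed overnight at 4 °C for total and phospho forms of p65, IκBα, Akt, ERK1/2, JNK and p38; secondary antibody 2 h at room temperature. ECL detection, normalized to GAPDH, mean ± SD of triplicate tests.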

SMMC-7721 [3] = assay: Induction of apoptosis in human SMMC-7721 cells assessed as viable cells at 1 uM incubated for 24 hrs by annexin V-FITC and PI staining based flow cytometry analysis (reference value: 93.3 %); assay type: functional; details: read-out: Activity
Method in brief: (§3)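 Cells seeded at 2×10^5 per well and treated 24 h with 1.0, 2.0 or 4.0 µM, or DMSO. Harvested, washed twice in cold PBS, resuspended at 1×10^5 cells/mL in buffer. Stained with Annexin V-FITC plus propidium iodide for 15 min at room temperature in the dark, then analysed by flow cytometry.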

SMMC-7721 [4] = assay: Induction of apoptosis in human SMMC-7721 cells assessed as early apoptotic cells at 1 uM incubated for 24 hrs by annexin V-FITC and PI staining based flow cytometry analysis (reference value: 0.3 %); assay type: functional; method in brief: as §3
HepG2 [5] = assay: Induction of apoptosis in human HepG2 cells assessed as increase in Caspase-3 expression incubated for 24 hrs by Western blot analysis; assay type: functional, cell-based; details: dose 1-4 µM
Method in brief: (§4)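 HepG2 exposed to 1.0, 2.0 or 4.0 µM for 24 h. Lysates separated by electrophoresis and blotted onto nitrocellulose. Probed overnight at 4 °C with anti-Bcl-2, anti-BAX or anti-cleaved caspase-3, then 2 h at room temperature with anti-mouse/rabbit IgG. ECL detection, GAPDH as loading control; quantified from more than three separate experiments.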

HepG2 [6] = assay: Inhibition of NF-kappaB in human HepG2 cells assessed as reduction in TNFalpha-induced p65 nuclear translocation at 4 uM pretreated with LPS for 15 mins followed by compound addition and measured after 2 hrs by DAPI staining based fluorescence microscopy; assay type: cell-based; details: time 135.0 min, in the assay text read “pretreated with TNF-alpha” for “pretreated with LPS”
Method in brief: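 HepG2 exposed to TNF-α (10 ng/mL) for 15 min, then 4.0 µM compound for 2 h. Fixed at room temperature and blocked with 3% BSA. Anti-p65 (1:200) overnight at 4 °C, then secondary (1:200) for 30 min at room temperature. Nuclei stained with DAPI; p65 location imaged on a high-content fluorescence system. Repeated three times.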

RAW264.7 [7] = assay: Inhibition of NF-kappaB in mouse RAW264.7 cells assessed as reduction in LPS-induced IkappaBalpha phosphorylation incubated for 1 hr followed by LPS stimulation and measured after 30 mins by Western blot analysis; assay type: cell-based; details: dose 1-4 µM; method in brief: as §2
HepG2 [8] = assay: Induction of apoptosis in human HepG2 cells assessed as increase in Bax expression incubated for 24 hrs by Western blot analysis; assay type: functional, cell-based; details: dose 1-4 µM; method in brief: as §4
HepG2 [9] = assay: Induction of apoptosis in human HepG2 cells assessed as late apoptotic cells at 1 uM incubated for 24 hrs by annexin V-FITC and PI staining based flow cytometry analysis (reference value: 4.8 %); assay type: functional; method in brief: as §3
HepG2 [10] = assay: Induction of apoptosis in human HepG2 cells incubated for 24 hrs by annexin V-FITC and PI staining based flow cytometry analysis; assay type: functional, cell-based; details: dose 1-4 µM; method in brief: as §3
SMMC-7721 [11] = assay: Induction of apoptosis in human SMMC-7721 cells assessed as viable cells at 4 uM incubated for 24 hrs by annexin V-FITC and PI staining based flow cytometry analysis (reference value: 93.3 %); assay type: functional; details: read-out: Activity; method in brief: as §3
HepG2 [12] = assay: Induction of apoptosis in human HepG2 cells assessed as decrease in Bcl-2 expression incubated for 24 hrs by Western blot analysis; assay type: functional, cell-based; details: dose 1-4 µM; method in brief: as §4
HepG2 [13] = assay: Cytotoxicity against human HepG2 cells assessed as reduction in cell viability incubated for 24 hrs by MTT assay; assay type: functional, cell-based; details: HepG2, 24 h; method in brief: as §1
SMMC-7721 [14] = assay: Induction of apoptosis in human SMMC-7721 cells assessed as necrotic cells at 1 uM incubated for 24 hrs by annexin V-FITC and PI staining based flow cytometry analysis (reference value: 1 %); assay type: functional; method in brief: as §3
RAW264.7 [15] = assay: Antiinflammatory activity against mouse RAW264.7 cells assessed as LPS-induced TNF-alpha at 5 uM pretreated for 2 hrs followed by LPS stimulation and measured after 22 hrs by ELISA (reference value: 0 %); assay type: functional; details: time 24 hrs
RAW264.7 [16] = assay: Inhibition of NF-kappaB in mouse RAW264.7 cells assessed as reduction in LPS-induced Akt phosphorylation at 1 to 4 uM incubated for 1 hr followed by LPS stimulation and measured after 30 mins by Western blot analysis; assay type: cell-based; details: dose 1-4 µM; method in brief: as §2
SMMC-7721 [17] = assay: Induction of apoptosis in human SMMC-7721 cells assessed as late apoptotic cells at 4 uM incubated for 24 hrs by annexin V-FITC and PI staining based flow cytometry analysis (reference value: 5.4 %); assay type: functional; method in brief: as §3
L02 = assay: Cytotoxicity against human L02 cells assessed as reduction in cell viability incubated for 24 hrs by MTT assay; assay type: cell-based; details: L02, 24 h; method in brief: as §1
HepG2 [18] = assay: Induction of apoptosis in human HepG2 cells assessed as necrotic cells at 1 uM incubated for 24 hrs by annexin V-FITC and PI staining based flow cytometry analysis (reference value: 0.8 %); assay type: functional; method in brief: as §3
HepG2 [19] = assay: Induction of apoptosis in human HepG2 cells assessed as late apoptotic cells at 4 uM incubated for 24 hrs by annexin V-FITC and PI staining based flow cytometry analysis (reference value: 4.8 %); assay type: functional; method in brief: as §3
SMMC-7721 [20] = assay: Induction of apoptosis in human SMMC-7721 cells assessed as early apoptotic cells at 4 uM incubated for 24 hrs by annexin V-FITC and PI staining based flow cytometry analysis (reference value: 0.3 %); assay type: functional; method in brief: as §3
HepG2 [21] = assay: Induction of apoptosis in human HepG2 cells assessed as viable cells at 1 uM incubated for 24 hrs by annexin V-FITC and PI staining based flow cytometry analysis (reference value: 94.2 %); assay type: functional; details: read-out: Activity; method in brief: as §3
RAW264.7 [22] = assay: Inhibition of NF-kappaB in mouse RAW264.7 cells assessed as reduction in LPS-induced ERK phosphorylation at 1 to 4 uM incubated for 1 hr followed by LPS stimulation and measured after 30 mins by Western blot analysis; assay type: cell-based; details: dose 1-4 µM; method in brief: as §2
HepG2 [23] = assay: Inhibition of NF-kappaB in human HepG2 cells assessed as reduction in TNFalpha-induced p65 nuclear translocation at 4 uM pretreated with TNFalpha for 15 mins followed by compound addition and measured after 2 hrs by DAPI staining based fluorescence microscopy; details: time 135.0 min

Cl.NC1=NC(c2cccc(F)c2)C2=C(N1)/C(=C/c1cccc(F)c1)CN(S(=O)(=O)c1ccc(C(F)(F)F)cc1)C2 (centres undefined)
IC50 [1]: 28.8 µM | inhibition (RAW264.7 [2]): Dose-dependent effect | viability at 1 µM (SMMC-7721 [3]): 80.8% | Activity (SMMC-7721 [4]): 3.2% | Activity (HepG2 [5]): Dose-dependent effect | inhibition (HepG2 [6]): Active | inhibition (RAW264.7 [7]): Dose-dependent effect | Activity (HepG2 [8]): Dose-dependent effect | Activity (HepG2 [9]): 10.5% | Activity (HepG2 [10]): Dose-dependent effect | viability at 4 µM (SMMC-7721 [11]): 66.5% | Activity (HepG2 [12]): Dose-dependent effect | IC50 (HepG2 [13]): 2.1 µM | Activity (SMMC-7721 [14]): 0.7% | inhibition at 5 µM (RAW264.7 [15]): 88.5% | inhibition (RAW264.7 [16]): Active | Activity (SMMC-7721 [17]): 9.2% | IC50 (L02): 35.2 µM | Activity (HepG2 [18]): 0.8% | Activity (HepG2 [19]): 18.5% | Activity (SMMC-7721 [20]): 11.4% | viability at 1 µM (HepG2 [21]): 35.3% | inhibition (RAW264.7 [22]): Active | inhibition (HepG2 [23]): Active
